Results as given in article PMC8959088 (Journal of the American Chemical Society, 2022).

Molecular target: KIX domain of p300/CBP (KIX–MLL interaction) (Mus musculus, UniProt P45481)
Test: competition fluorescence polarization assay, inhibition of KIX–MLL interaction
Assay type: binding
Procedure, shortened: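 Competition fluorescence polarization format: test peptidomimetic competes with fluorescently labeled MLL peptide for KIX, and Ki is derived from the competition data.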

Chain of KIX domain of p300/CBP (KIX–MLL interaction) (P45481 586-665 limits assumed): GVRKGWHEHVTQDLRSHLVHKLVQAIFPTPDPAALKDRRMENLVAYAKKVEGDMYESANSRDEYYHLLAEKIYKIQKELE

Ac-SDIMDFVLKNTP-NH2 [MLL^847–858, Ac-SDIMDFVLKNTP-NH2]
Ki: > 1000 µM
